# Source: publication PMC3558988 (Journal of Chemotherapy (Florence, Italy), 2013)
# How the values were obtained:
# [1] = tested on: three strains of S. aureus; test: MIC summary over the three test strains; type: cell-based, Staphylococcus aureus
# Method in brief: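 Broth microdilution MICs per CLSI guidelines, run in triplicate, for the test compound and a panel of comparator antimicrobials including linezolid. Tested against the three S. aureus isolates used in the study (one MSSA, one CA-MRSA, one HA-MRSA).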
# [2] = Plasma protein-binding by ultrafiltration; type: in vitro ADME; conditions: mouse plasma, 0·1 to 2 μg/ml
# [3] = Pharmacokinetics after single oral doses in MSSA-infected neutropenic mice; type: in vivo; conditions: for fAUC0–24: free drug
# MSSA ATCC 29213 = test: Neutropenic murine thigh infection model, efficacy and pharmacodynamics; type: in vivo, Staphylococcus aureus; conditions: oral, neutropenic mice, 24 hours
# CA-MRSA = test: Neutropenic murine thigh infection model, single-dose response; type: in vivo, Staphylococcus aureus; conditions: 24 hours
# [4] = cited from earlier work
# [5] = tested on: CA-MRSA (No. 32, CDC type USA300, PVL-positive); test: MIC by broth microdilution; type: cell-based; conditions: Staphylococcus aureus
smiles,measurement,setting,value
Cc1c(CN(C)C(=O)/C=C/c2cnc3c(c2)CCC(=O)N3)oc2ccccc12 [AFN-1252],level of activity (MIC) greater than linezolid,[1],at least 500 fold
same,level of activity (MIC) greater than other antibacterials tested,[1],at least 32 fold
same,concentration dependence of protein binding,[2],no concentration-dependent binding
same,fAUC0–24,[3]; 5 mg/kg single oral dose,113 ng·h/mL
same,fAUC0–24,[3]; 10 mg/kg single oral dose,141 ng·h/mL
same,fAUC0–24,[3]; 30 mg/kg single oral dose,160 ng·h/mL
same,fAUC0–24,[3]; 100 mg/kg single oral dose,285 ng·h/mL
same,"PK profile (dose proportionality of fAUC, fCmax, Tmax)",[3]; single oral doses 2·5-100 mg/kg,non-linear exposures
same,doses giving reductions in total bacterial count of 1 log and greater compared to time 0,MSSA ATCC 29213; MSSA,≥ 20 mg/kg
same,dose at which reduction in MSSA growth rate began,MSSA ATCC 29213,5 mg/kg
same,dose giving marked reduction in bacterial count relative to time 0,CA-MRSA; single oral dose,≥ 10 mg/kg
same,permeability,[4]; BCS,high
same,Biopharmaceutics Classification System class,[4],Class 2
CCC[C@@H]1C[C@@H](C(=O)N[C@@H]([C@H]2O[C@H](SC)[C@H](O)[C@@H](O)[C@H]2O)[C@H](C)Cl)N(C)C1 [Clindamycin],MIC,[5],> 16 µg/mL
CC[C@H]1OC(=O)[C@H](C)[C@@H](O[C@H]2C[C@@](C)(OC)[C@@H](O)[C@H](C)O2)[C@H](C)[C@@H](O[C@@H]2O[C@H](C)C[C@H](N(C)C)[C@H]2O)[C@](C)(O)C[C@@H](C)C(=O)[C@H](C)[C@@H](O)[C@]1(C)O [Erythromycin],MIC,[5],> 32 µg/mL
CC(=O)NC[C@H]1CN(c2ccc(N3CCOCC3)c(F)c2)C(=O)O1 [Linezolid],effect on bacterial growth,CA-MRSA; 10 and 40 mg/kg single oral dose,some suppression of growth
same,doses required to achieve consistent reductions in CFU,CA-MRSA; single oral dose,≥ 100 mg/kg
